In ChEMBL document CHEMBL2417469, “Synthesis of novel analogs of 2-pyrazoline obtained from [(7-chloroquinolin-4-yl)amino]chalcones and hydrazine as potential antitumor and antimalarial agents” (Eur J Med Chem, 2013):

Experiments:
Type in all cases: functional
Plasmodium falciparum = test: Antimalarial activity against Plasmodium falciparum NF54 infected in human serum at 20 ug/ml after 48 hrs by fluorometric method
Summary of the method: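 Asynchronous P. falciparum NF54 at 1.5–2% parasitemia, 5% hematocrit in RPMI with 10% human serum, exposed 48 h at 37 °C under 90% N2/5% CO2/5% O2 at the stated concentration; parasite DNA stained with ethidium bromide after proteinase K lysis; viability % = (Flu treated − medium)/(Flu untreated − medium) ×100; triplicate.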

T47D = test: Cytotoxicity against human T47D cells after 48 hrs by SRB assay
Summary of the method: (§1)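 NCI 60-cell screen. Cells grew 24 h (37 °C, 5% CO2) before compound was added. Compounds were in DMSO and diluted in medium with gentamicin, then tested at five levels (100, 10, 1.0, 0.1, 0.01 µM) with 48 h continuous exposure. Adherent cells were fixed with TCA (10% final) and stained with 0.4% SRB, absorbance read at 515 nm. A time-zero plate was included. LC50 is the concentration giving 50% loss of protein relative to time zero.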

TK-10 = test: Cytotoxicity against human TK10 cells after 48 hrs by SRB assay; details: TK-10, 48 h; summary of the method: as §1
CAKI-1 = test: Cytotoxicity against human Caki1 cells after 48 hrs by SRB assay; details: CAKI-1, 48 h
Summary of the method: (§2)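 NCI 60-cell-line screen. Cells preincubated 24 h at 37 °C, 5% CO2; time-zero plates TCA-fixed. Compounds dissolved in DMSO and tested at five concentrations (100, 10, 1.0, 0.1, 0.01 µM) for 48 h continuous exposure. Adherent cells fixed with cold TCA (10% final), then SRB stained; absorbance at 515 nm. GI50, TGI and LC50 calculated from growth relative to time-zero and untreated controls.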

RXF 393 = test: Cytotoxicity against human RXF393 cells after 48 hrs by SRB assay; details: RXF 393, 48 h; summary of the method: as §2
ACHN = test: Cytotoxicity against human ACHN cells after 48 hrs by SRB assay; details: for CC50: read-out: LC50 (the source's name); summary of the method: as §2
A498 = test: Cytotoxicity against human A498 cells after 48 hrs by SRB assay; details: A498, 48 h; for CC50: read-out: LC50 (the source's name); summary of the method: as §2
SK-OV-3 = test: Cytotoxicity against human SKOV3 cells after 48 hrs by SRB assay; details: SK-OV-3, 48 h; summary of the method: as §2
OVCAR-8 = test: Cytotoxicity against human OVCAR8 cells after 48 hrs by SRB assay; details: OVCAR-8, 48 h; summary of the method: as §2
OVCAR-5 = test: Cytotoxicity against human OVCAR5 cells after 48 hrs by SRB assay; details: OVCAR-5, 48 h; summary of the method: as §2
SK-MEL-28 = test: Cytotoxicity against human SK-MEL-28 cells after 48 hrs by SRB assay; details: SK-MEL-28, 48 h; for CC50: read-out: LC50 (the source's name); summary of the method: as §2
Malme-3M = test: Cytotoxicity against human MALME-3M cells after 48 hrs by SRB assay; summary of the method: as §2
U-251 = test: Cytotoxicity against human U251 cells after 48 hrs by SRB assay; details: U-251, 48 h; for CC50: read-out: LC50 (the source's name); summary of the method: as §1
SF-539 = test: Cytotoxicity against human SF539 cells after 48 hrs by SRB assay; details: SF-539, 48 h; for CC50: read-out: LC50 (the source's name); summary of the method: as §2
SF-295 = test: Cytotoxicity against human SF295 cells after 48 hrs by SRB assay; details: SF-295, 48 h; summary of the method: as §2
SW-620 = test: Cytotoxicity against human SW620 cells after 48 hrs by SRB assay; details: SW-620, 48 h; summary of the method: as §1
HT-29 = test: Cytotoxicity against human HT-29 cells after 48 hrs by SRB assay; details: HT-29, 48 h; summary of the method: as §2
HCT-116 = test: Cytotoxicity against human HCT116 cells after 48 hrs by SRB assay; details: HCT-116, 48 h; summary of the method: as §2
COLO 205 = test: Cytotoxicity against human COLO205 cells after 48 hrs by SRB assay; details: COLO 205, 48 h; summary of the method: as §2
SR = test: Cytotoxicity against human SR cells after 48 hrs by SRB assay; summary of the method: as §1
RPMI-8226 = test: Cytotoxicity against human RPMI8226 cells after 48 hrs by SRB assay; details: RPMI-8226, 48 h; summary of the method: as §2
MOLT-4 = test: Cytotoxicity against human MOLT4 cells after 48 hrs by SRB assay; details: MOLT-4, 48 h; summary of the method: as §2
CCRF-CEM = test: Cytotoxicity against human CCRF-CEM cells after 48 hrs by SRB assay; summary of the method: as §2

Compound: COc1ccc(C2CC(c3ccc(Nc4ccnc5cc(Cl)ccc45)cc3)=NN2C=O)cc1 (stereo not drawn)
- inhibition at 20 µg/mL (Plasmodium falciparum): 0%
- GI50 (T47D): 1.38 µM
- LC50 (concentration giving 50% cell kill relative to time zero) (T47D): > 100 µM
- GI50 (TK-10): 20.9 µM
- LC50 (concentration giving 50% cell loss vs time zero) (TK-10): > 100 µM
- GI50 (CAKI-1): > 100 µM
- LC50 (CAKI-1): > 100 µM
- GI50 (RXF 393): 11.6 µM
- LC50 (concentration killing 50% of cells) (RXF 393): > 100 µM
- GI50 (ACHN): 7.02 µM
- CC50 (ACHN): > 100 µM
- GI50 (A498): > 100 µM
- CC50 (A498): > 100 µM
- GI50 (SK-OV-3): > 100 µM
- LC50 (concentration killing 50% of cells) (SK-OV-3): > 100 µM
- GI50 (OVCAR-8): 69.8 µM
- LC50 (50% net cell kill) (OVCAR-8): > 100 µM
- GI50 (OVCAR-5): > 100 µM
- LC50 (OVCAR-5): > 100 µM
- GI50 (SK-MEL-28): 20.9 µM
- CC50 (SK-MEL-28): > 100 µM
- LC50 (Malme-3M): > 100 µM
- GI50 (U-251): 1.5 µM
- CC50 (U-251): > 100 µM
- GI50 (SF-539): > 100 µM
- CC50 (SF-539): > 100 µM
- GI50 (SF-295): 24.8 µM
- LC50 (SF-295): > 100 µM
- GI50 (SW-620): 35.8 µM
- LC50 (SW-620): > 100 µM
- GI50 (HT-29): 3.81 µM
- LC50 (HT-29): > 100 µM
- GI50 (HCT-116): 9.97 µM
- LC50 (HCT-116): > 100 µM
- GI50 (COLO 205): 3.56 µM
- LC50 (COLO 205): > 100 µM
- GI50 (SR): 2.83 µM
- LC50 (SR): > 100 µM
- GI50 (RPMI-8226): 2.71 µM
- LC50 (concentration killing 50% of cells) (RPMI-8226): > 100 µM
- GI50 (MOLT-4): 2.54 µM
- LC50 (MOLT-4): > 100 µM
- GI50 (CCRF-CEM): 2.71 µM
- LC50 (concentration killing 50% of cells relative to time zero) (CCRF-CEM): > 100 µM

Compound: COc1cc(C2CC(c3ccc(Nc4ccnc5cc(Cl)ccc45)cc3)=NN2C=O)cc(OC)c1OC (stereo not drawn)
- inhibition at 20 µg/mL (Plasmodium falciparum): 5.8%
- GI50 (T47D): 2.33 µM
- LC50 (concentration giving 50% cell kill relative to time zero) (T47D): > 100 µM
- GI50 (TK-10): 3.09 µM
- LC50 (concentration giving 50% cell loss vs time zero) (TK-10): 38.6 µM
- GI50 (CAKI-1): 5.47 µM
- LC50 (CAKI-1): > 100 µM
- GI50 (RXF 393): 2.22 µM
- LC50 (concentration killing 50% of cells) (RXF 393): > 100 µM
- GI50 (ACHN): 3.24 µM
- CC50 (ACHN): 47 µM
- GI50 (A498): 15.3 µM
- CC50 (A498): > 100 µM
- GI50 (SK-OV-3): 3.36 µM
- LC50 (concentration killing 50% of cells) (SK-OV-3): 55.8 µM
- GI50 (OVCAR-8): 9.98 µM
- LC50 (50% net cell kill) (OVCAR-8): > 100 µM
- GI50 (OVCAR-5): 69.2 µM
- LC50 (OVCAR-5): > 100 µM
- GI50 (SK-MEL-28): 2.22 µM
- CC50 (SK-MEL-28): 14 µM
- GI50 (Malme-3M): 3.2 µM
- LC50 (Malme-3M): > 100 µM
- GI50 (U-251): 2.06 µM
- CC50 (U-251): 19.4 µM
- GI50 (SF-539): 2.75 µM
- CC50 (SF-539): 37.6 µM
- GI50 (SF-295): 5.63 µM
- LC50 (SF-295): > 100 µM
- GI50 (SW-620): 3.49 µM
- LC50 (SW-620): > 100 µM
- GI50 (HT-29): 2.83 µM
- LC50 (HT-29): > 100 µM
- GI50 (HCT-116): 3.21 µM
- LC50 (HCT-116): > 100 µM
- GI50 (COLO 205): 3.73 µM
- LC50 (COLO 205): > 100 µM
- GI50 (SR): 2.58 µM
- LC50 (SR): > 100 µM
- GI50 (RPMI-8226): 2.56 µM
- LC50 (concentration killing 50% of cells) (RPMI-8226): > 100 µM
- GI50 (MOLT-4): 3.36 µM
- LC50 (MOLT-4): > 100 µM
- GI50 (CCRF-CEM): 1.82 µM
- LC50 (concentration killing 50% of cells relative to time zero) (CCRF-CEM): > 100 µM

Compound: Cc1ccc(C2CC(c3ccc(Nc4ccnc5cc(Cl)ccc45)cc3)=NN2C=O)cc1 (stereo not drawn)
- inhibition at 20 µg/mL (Plasmodium falciparum): 0%
- GI50 (T47D): 1.51 µM
- LC50 (concentration giving 50% cell kill relative to time zero) (T47D): > 100 µM
- GI50 (TK-10): > 100 µM
- LC50 (concentration giving 50% cell loss vs time zero) (TK-10): > 100 µM
- GI50 (CAKI-1): > 100 µM
- LC50 (CAKI-1): > 100 µM
- GI50 (RXF 393): 4.89 µM
- LC50 (concentration killing 50% of cells) (RXF 393): > 100 µM
- GI50 (ACHN): 3.27 µM
- CC50 (ACHN): > 100 µM
- CC50 (A498): > 100 µM
- GI50 (SK-OV-3): > 100 µM
- LC50 (concentration killing 50% of cells) (SK-OV-3): > 100 µM
- GI50 (OVCAR-8): > 100 µM
- LC50 (50% net cell kill) (OVCAR-8): > 100 µM
- GI50 (OVCAR-5): > 100 µM
- LC50 (OVCAR-5): > 100 µM
- GI50 (SK-MEL-28): > 100 µM
- CC50 (SK-MEL-28): > 100 µM
- GI50 (Malme-3M): > 100 µM
- LC50 (Malme-3M): > 100 µM
- GI50 (U-251): > 100 µM
- CC50 (U-251): > 100 µM
- GI50 (SF-539): > 100 µM
- CC50 (SF-539): > 100 µM
- GI50 (SF-295): 4 µM
- LC50 (SF-295): > 100 µM
- GI50 (SW-620): > 100 µM
- LC50 (SW-620): > 100 µM
- GI50 (HT-29): 6.09 µM
- LC50 (HT-29): > 100 µM
- GI50 (HCT-116): 25.2 µM
- LC50 (HCT-116): > 100 µM
- GI50 (COLO 205): 4.59 µM
- LC50 (COLO 205): > 100 µM
- GI50 (SR): 3.18 µM
- LC50 (SR): > 100 µM
- GI50 (RPMI-8226): 2.18 µM
- LC50 (concentration killing 50% of cells) (RPMI-8226): > 100 µM
- GI50 (MOLT-4): 5.13 µM
- LC50 (MOLT-4): > 100 µM
- GI50 (CCRF-CEM): 2.25 µM
- LC50 (concentration killing 50% of cells relative to time zero) (CCRF-CEM): > 100 µM
